Measured values taken from ChEMBL document CHEMBL1165941, “Design and synthesis of 2,4-disubstituted polyhydroquinolines as prospective antihyperglycemic and lipid modulating agents” (Bioorg Med Chem, 2010).
Calls of active or inactive are those of the source. No cut-off for these calls is given here.

What was measured:
[1] = molecular target: T1, Tyrosine-protein phosphatase non-receptor type 1 (Homo sapiens) (UniProt P18031); assay: Inhibition of PTP1B assessed as p-nitrophenolate ion production at 100 uM pretreated for 10 mins measured after 30 mins
T1 sequence (whole entry): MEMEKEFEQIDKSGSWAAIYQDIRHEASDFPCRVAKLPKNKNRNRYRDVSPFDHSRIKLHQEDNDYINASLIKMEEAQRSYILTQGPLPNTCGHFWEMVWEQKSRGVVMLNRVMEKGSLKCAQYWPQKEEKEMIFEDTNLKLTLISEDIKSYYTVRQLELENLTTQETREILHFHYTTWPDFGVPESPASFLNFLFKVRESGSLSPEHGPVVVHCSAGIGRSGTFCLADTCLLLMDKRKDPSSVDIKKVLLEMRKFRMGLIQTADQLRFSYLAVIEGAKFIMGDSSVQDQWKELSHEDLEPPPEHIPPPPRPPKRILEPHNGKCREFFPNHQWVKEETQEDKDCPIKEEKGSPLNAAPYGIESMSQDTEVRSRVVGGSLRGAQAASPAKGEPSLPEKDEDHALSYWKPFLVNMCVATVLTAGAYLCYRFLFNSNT
How it was run: (§1)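 PTP1B was preincubated 10 min with compound, with and without 0.01% Triton X-100. Substrate was 10 mM pNPP in 50 mM HEPES pH 7.0 with 1 mM DTT and 2 mM EDTA. After 30 min at 37 °C the reaction was stopped with 0.1 N NaOH and A410 was read. Product was calculated with ε 1.78×10⁴ M⁻¹cm⁻¹. Sodium orthovanadate served as standard. IC50 came from dose–response curves.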

[2] = molecular target: Dipeptidyl peptidase 4 (Homo sapiens) (UniProt P27487); assay: Inhibition of DPP4 at 100 uM after 15 mins by spectrofluorimeter
How it was run: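 DPP-IV activity was measured at 37 °C as Gly-Pro-AMC (30 µM) cleavage in Tris–HCl pH 7.4 with test compound. Fluorescence was read at excitation 355 nm and emission 460 nm. The initial rate was taken over the first 15 min.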

[3] = Inhibition of alpha-glucosidase at 100 uM after 3 mins
How it was run: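 α-Glucosidase (0.1 mg/mL, purified) was assayed in 67 mM sodium phosphate pH 6.8 with 1.0 mg/mL glutathione. The reaction was started with 3.0 mg/mL pNPG and followed at 405 nm every 30 s for 3 min.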

[4] = Inhibition of glycogen phosphorylase assessed as […] phosphate release at 100 uM after 30 mins
How it was run: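 Glycogen phosphorylase was incubated with glycogen, glucose-1-phosphate, NaF and 5′-AMP for 30 min at 37 °C. The reaction was stopped with 10% TCA and 0.1 M sodium acetate. Samples were held overnight at 4 °C, then released Pi was measured.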

[5] = molecular target: T2, Glucose-6-phosphatase catalytic subunit 1 (Homo sapiens) (UniProt P35575); assay: Inhibition of glucose-6-phosphatase assessed as inositol phosphate release at 100 uM after 30 mins; settings: in the assay text read “inorganic phosphate” for “inositol phosphate”
T2 sequence (whole entry): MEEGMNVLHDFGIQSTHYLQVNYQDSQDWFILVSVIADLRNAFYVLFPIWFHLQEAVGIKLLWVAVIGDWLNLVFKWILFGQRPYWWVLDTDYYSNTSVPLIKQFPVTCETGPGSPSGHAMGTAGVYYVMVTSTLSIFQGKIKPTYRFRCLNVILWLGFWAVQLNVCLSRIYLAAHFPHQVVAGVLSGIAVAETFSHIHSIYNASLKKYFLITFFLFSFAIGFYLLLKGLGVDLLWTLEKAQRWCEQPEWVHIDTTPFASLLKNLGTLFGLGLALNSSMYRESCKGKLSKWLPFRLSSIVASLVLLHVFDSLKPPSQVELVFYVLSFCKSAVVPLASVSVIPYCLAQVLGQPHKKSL
How it was run: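 Glucose-6-phosphatase was assayed in 0.3 M citrate pH 6.0 with 28 mM EDTA, 14 mM NaF, 200 mM glucose-6-phosphate and enzyme protein. After 30 min at 37 °C the reaction was stopped with 10% TCA. Activity was expressed as µmol Pi released per min per mg protein.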

[6] = tested on: Rattus norvegicus; assay: Antihyperglycemic activity in Sprague-Dawley albino rat streptozotocin-induced beta-cell damaged diabetic model assessed as decrease of blood glucose level at 100 mg/kg, po administered 30 mins before glucose challenge measured after 24 hrs by glucometer; format: functional; parameters: scale not given: the % may be the effect or the level left
How it was run: (§2)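 Rats were made diabetic with streptozotocin 60 mg/kg ip in 100 mM citrate pH 4.5 after an overnight fast. Animals with glucose 144–270 mg/dl at 48 h were used, 5–6 per group. Compounds were given 100 mg/kg orally in 1.0% gum acacia. Sucrose 2.5 g/kg followed 30 min later. Glucose was read by glucostrips up to 300 min and at 24 h. Non-responders were excluded. Percent activity came from AUC versus control.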

[7] = tested on: Rattus norvegicus; assay: Antihyperglycemic activity in Sprague-Dawley albino rat streptozotocin-induced beta-cell damaged diabetic model assessed as decrease of blood glucose level at 100 mg/kg, po administered 30 mins before glucose challenge measured after 5 hrs by glucometer; format: functional; parameters: scale not given: the % may be the effect or the level left; how it was run: as §2
[8] = tested on: Rattus norvegicus; assay: Antihyperglycemic activity in Charles Foster-Wistar albino rat sucrose loaded model assessed as decrease of blood glucose level at 100 mg/kg, po administered 30 mins before glucose challenge measured up to 120 mins by glucometer; format: functional; parameters: scale not given: the % may be the effect or the level left; settings: in the assay text read “Sprague-Dawley” for “Charles Foster-Wistar”
How it was run: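 Sprague–Dawley male rats with blood glucose 60–80 mg/dl, 5–6 per group, received 100 mg/kg orally as a suspension in 1.0% gum acacia; controls received vehicle. Sucrose 10.0 g/kg was given orally 30 min later. Glucose was read by glucometer at 30, 60, 90 and 120 min. Food was withheld. Percent activity came from AUC versus control.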

[9] = molecular target: T3, Tyrosine-protein phosphatase non-receptor type 1 (Homo sapiens, UniProt P18031); assay: Inhibition of PTP1B assessed as p-nitrophenolate ion production pretreated for 10 mins measured after 30 mins; how it was run: as §1
T3 sequence (P18031 whole entry): T1 sequence (whole entry)

Dipeptidyl peptidase 4 (Homo sapiens), sequence (P27487 whole entry, looked up): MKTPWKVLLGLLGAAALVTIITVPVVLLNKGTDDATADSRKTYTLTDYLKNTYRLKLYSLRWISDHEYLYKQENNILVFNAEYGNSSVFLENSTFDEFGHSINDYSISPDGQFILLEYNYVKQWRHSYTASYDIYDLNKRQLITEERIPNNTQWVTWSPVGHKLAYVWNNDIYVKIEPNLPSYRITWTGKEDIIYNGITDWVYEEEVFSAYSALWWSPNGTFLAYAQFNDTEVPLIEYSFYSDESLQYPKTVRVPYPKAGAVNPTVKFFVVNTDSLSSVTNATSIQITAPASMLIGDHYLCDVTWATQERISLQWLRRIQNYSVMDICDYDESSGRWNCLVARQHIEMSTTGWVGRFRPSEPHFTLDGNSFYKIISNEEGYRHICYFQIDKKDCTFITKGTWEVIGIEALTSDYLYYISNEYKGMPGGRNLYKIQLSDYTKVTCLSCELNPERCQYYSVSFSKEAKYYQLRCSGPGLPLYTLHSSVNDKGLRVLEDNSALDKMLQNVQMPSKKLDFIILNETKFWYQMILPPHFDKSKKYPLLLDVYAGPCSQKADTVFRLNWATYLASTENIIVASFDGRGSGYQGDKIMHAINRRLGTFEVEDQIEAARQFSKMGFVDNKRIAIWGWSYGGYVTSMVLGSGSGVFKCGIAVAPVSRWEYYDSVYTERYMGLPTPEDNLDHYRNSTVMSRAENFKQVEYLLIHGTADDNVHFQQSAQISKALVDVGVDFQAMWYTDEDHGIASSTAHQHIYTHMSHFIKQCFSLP

Compound | inhibition [1] [%] | inhibition [2] | inhibition [3] | inhibition [4] | inhibition [5] | Activity [6] [%] | Activity [7] [%] | Activity [8] [%] | Activity ([8]; Sprague-Dawley albino) | IC50 [9] [µM]
COc1ccc(C2C=C(c3ccccc3)NC3=C2C(=O)CCC3)cc1 (stereo unspecified) | 56.8 | inactive | 7.3% | 13.8% | 17.3% | 19.4 | 17.5 | 29.6 |  | 
CCOC(=O)C1(O)CC(c2ccccc2)C2=C(CC(C)(C)CC2=O)O1 (stereo unspecified) | 21.3 | inactive | inactive | inactive | inactive |  |  |  | inactive | 
COc1ccc(C2C=C(c3ccccc3)NC3=C2C(=O)CC(C)(C)C3)cc1 (stereo unspecified) | 71.8 | 8.6% | inactive | inactive | inactive | 10.9 | 8.8 | 17.8 |  | 14.5
CCOC(=O)C1=CC(c2ccc(Br)cc2)C2=C(CC(C)(C)CC2=O)N1 (stereo unspecified) | 65.6 | inactive | inactive | 49.3% | inactive |  |  | 11.4 |  | 16.6
CC1(C)CC(=O)C2=C(C1)NC(c1ccccc1)=CC2c1ccco1 (stereo unspecified) | 82.5 | 18.6% | inactive | 18.9% | 11.4% |  |  | 14.6 |  | 7.7
O=C1CCCC2=C1C(c1ccccc1)C=C(c1ccccc1)N2 (stereo unspecified) | 51.2 | inactive | inactive | 21.8% | inactive | 13.8 | 15.1 | 19.7 |  | 
CCOC(=O)C1=CC(c2ccc(F)cc2)C2=C(CC(C)(C)CC2=O)N1 (stereo unspecified) | 87.2 | 9.8% | 15.8% | 61.2% | inactive | 23.4 | 24.8 | 35.9 |  | 4.7
Cc1ccc(C2=CC(c3ccccc3)C3=C(CCCC3=O)N2)cc1 (stereo unspecified) | 33.3 | 18.8% | 8.3% | inactive | 27.7% |  |  | 13.4 |  | 
CCOC(=O)C1(O)CC(c2ccc(OC)cc2)C2=C(CC(C)(C)CC2=O)O1 (stereo unspecified) | 13.6 | inactive | inactive | inactive | inactive |  |  |  | inactive | 
CC1(C)CC(=O)C2=C(C1)NC(c1ccccc1)=CC2c1ccc([N+](=O)[O-])cc1 (stereo unspecified) | 84.7 | inactive | 22.4% | inactive | inactive |  |  | 14.1 |  | 6.1
COc1ccc(C2=CC(c3ccccc3)C3=C(CC(C)(C)CC3=O)N2)cc1 (stereo unspecified) | 53.4 | inactive | 22.4% | 18.4% | 8.34% | 11.7 | 11.9 | 17.3 |  | 
CC1(C)CC(=O)C2=C(C1)NC(C(=O)O)=CC2c1ccc(F)cc1 (stereo unspecified) | 27 | inactive | 1.4% | 46.6% | 16.8% | 23.6 | 27.8 | 38.7 |  | 
COc1ccc(-c2cc(-c3ccccc3)nc3c2C(=O)CC(C)(C)C3)cc1 | 9.1 | 22% | inactive | 31.1% | inactive |  |  |  | inactive | 
SODIUM ORTHOVANAD |  | 57.8% |  |  |  |  |  |  |  | 
CCOC(=O)C1(O)CC(c2ccc(Cl)cc2)C2=C(CC(C)(C)CC2=O)O1 (stereo unspecified) | 16.5 | inactive | inactive | 7.6% | inactive |  |  |  | inactive | 
CC1(C)CC(=O)C2=C(C1)NC(c1ccccc1)=CC2c1c[nH]c2ccccc12 (stereo unspecified) | 54.5 | inactive | inactive | 39.7% | 26.7% | 13.2 | 8.1 | 17.3 |  | 
CCOC(=O)C1=CC(c2ccc(Cl)cc2)C2=C(CC(C)(C)CC2=O)N1 (stereo unspecified) | 53.8 | 12.5% | inactive | 56.7% | 11.3% |  |  | 11.4 |  | 
CCOC(=O)C1=CC(c2ccccc2)C2=C(CC(C)(C)CC2=O)N1 (stereo unspecified) | 43.3 | inactive | inactive | 49.5% | inactive | 11.3 | 7.1 | 16.6 |  | 
COc1ccc(Cl)cc1C(=O)NCCc1ccc(S(=O)(=O)NC(=O)NC2CCCCC2)cc1 [GLYBURIDE] |  |  |  |  |  | 28.4 | 25.6 | 32.5 |  | 
CCOC(=O)C1(O)CC(c2ccc(Br)cc2)C2=C(CC(C)(C)CC2=O)O1 (stereo unspecified) | 4.7 | inactive | inactive | 12.3% | inactive |  |  |  | inactive | 
CN(C)C(=N)NC(=N)N [METFORMIN] |  |  |  |  |  | 20.2 | 18 | 13.5 |  | 
CCOC(=O)C1=CC(c2ccc(OC)cc2)C2=C(CC(C)(C)CC2=O)N1 (stereo unspecified) | 66.7 | 16.5% | inactive | 40.4% | 23.8% |  |  | 12.9 |  | 
CC1(C)CC(=O)c2c(-c3ccc(Cl)cc3)cc(-c3ccccc3)nc2C1 | 18.6 | 29.4% | inactive | 13.8% | 11.3% |  |  |  | inactive | 
Cc1ccc(C2=CC(c3ccccc3)C3=C(CC(C)(C)CC3=O)N2)cc1 (stereo unspecified) | 62.3 | inactive | inactive | 31.7% | inactive |  |  | 11.4 |  | 19.6
CC1(C)CC(=O)c2c(-c3ccc(F)cc3)cc(-c3ccccc3)nc2C1 | 7.9 | 13.1% | inactive | 20.3% | 11.1% |  |  |  | inactive | 
